Data as given in ChEMBL document CHEMBL4145545, “Synthesis and structure-activity relationships of asymmetric dimeric β-carboline derivatives as potential antitumor agents” (Eur J Med Chem, 2018).
Activity calls are given as the source filed them. The calls are words filed in the database; no cut-off is given here.

Key:
HepG2 [1] = assay: Cytotoxicity against human HepG2 cells assessed as cell growth inhibition after 24 hrs by MTT assay; assay type: functional, cell-based; conditions: HepG2, 24 h
In short: (§1)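 Cell lines grown to log phase in RPMI-1640 with 10% FBS, penicillin and streptomycin. About 10^5 cells/mL were plated and pre-incubated 24 h at 37 °C in 5% CO2. Compounds were given in DMSO, final ≤2% (v/v). MTT read-out was OD at 490 nm. Triplicate wells per concentration, each assay run ≥3 times. IC50 is 50% OD reduction versus untreated cells, calculated by the Logit method. Cisplatin was the reference.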

MCF7 [2] = assay: Cytotoxicity against human MCF7 cells assessed as cell growth inhibition after 24 hrs by MTT assay; assay type: functional, cell-based; conditions: MCF7, 24 h; in short: as §1
[3] = Cytotoxicity against human BGC cells assessed as cell growth inhibition after 24 hrs by MTT assay; assay type: functional, cell-based; in short: as §1
A-375 = assay: Cytotoxicity against human A375 cells assessed as cell growth inhibition after 24 hrs by MTT assay; assay type: functional, cell-based; conditions: A-375, 24 h; in short: as §1
HT-29 [4] = assay: Cytotoxicity against human HT-29 cells assessed as cell growth inhibition after 24 hrs by MTT assay; assay type: functional, cell-based; conditions: HT-29, 24 h; in short: as §1
769-P = assay: Cytotoxicity against human 769-P cells assessed as cell growth inhibition after 24 hrs by MTT assay; assay type: functional, cell-based; in short: as §1
SK-OV-3 = assay: Cytotoxicity against human SKOV3 cells assessed as cell growth inhibition after 24 hrs by MTT assay; assay type: functional, cell-based; conditions: SK-OV-3, 24 h; in short: as §1
ECa-109 cell line = assay: Cytotoxicity against human ECA109 cells assessed as cell growth inhibition after 24 hrs by MTT assay; assay type: functional, cell-based; conditions: ECa-109, 24 h; in short: as §1
[5] = test system: Lewis lung carcinoma cell line; assay: Cytotoxicity against mouse LLC cells assessed as cell growth inhibition after 24 hrs by MTT assay; assay type: functional, cell-based; in short: as §1
[6] = Acute toxicity in ip dosed Kunming mouse observed continuously for first 2 hrs, intermittently for next 24 hrs and occasionally thereafter for 14 days; assay type: organism-based; conditions: in vivo
In short: (§2)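 SPF KM mice, 6-8 weeks, 19-22 g, fasted overnight with water available. Single i.p. dose, 5.0 to 500 mg kg-1 in 0.5% CMC-Na, 10 mice per group (5 male, 5 female). Observed for behaviour, neurotoxic signs and deaths, then killed on day 14 and heart, liver and kidneys inspected macroscopically. LD50 derived graphically.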

Mus musculus [7] = assay: Neurotoxicity in Kunming mouse assessed as tremble at 5 to 500 mg/kg, ip observed continuously for first 2 hrs, intermittently for next 24 hrs and occasionally thereafter for 14 days; assay type: toxicity, organism-based; conditions: in vivo; in short: as §2
Mus musculus [8] = assay: Neurotoxicity in Kunming mouse assessed as twitch at 5 to 500 mg/kg, ip observed continuously for first 2 hrs, intermittently for next 24 hrs and occasionally thereafter for 14 days; assay type: toxicity, organism-based; conditions: in vivo; in short: as §2
Mus musculus [9] = assay: Neurotoxicity in Kunming mouse assessed as jumping behavior at 5 to 500 mg/kg, ip observed continuously for first 2 hrs, intermittently for next 24 hrs and occasionally thereafter for 14 days; assay type: toxicity, organism-based; conditions: in vivo; in short: as §2
Mus musculus [10] = assay: Neurotoxicity in Kunming mouse assessed as supination at 5 to 500 mg/kg, ip observed continuously for first 2 hrs, intermittently for next 24 hrs and occasionally thereafter for 14 days; assay type: toxicity, organism-based; conditions: in vivo; in short: as §2
Mus musculus [11] = assay: Acute toxicity in ip dosed Kunming mouse assessed as death at higher dose up to 4 to 8 hrs; assay type: organism-based; conditions: in vivo; in short: as §2
Mus musculus [12] = assay: Cardiotoxicity in Kunming mouse at 5 to 500 mg/kg, ip after 14 days by macroscopic method; assay type: toxicity, organism-based; conditions: in vivo, 336 h
Mus musculus [13] = assay: Nephrotoxicity in Kunming mouse at 5 to 500 mg/kg, ip after 14 days by macroscopic method; assay type: toxicity, organism-based; conditions: in vivo, 336 h
Mus musculus [14] = assay: Hepatotoxicity in Kunming mouse at 5 to 500 mg/kg, ip after 14 days by macroscopic method; assay type: toxicity, organism-based; conditions: in vivo, 336 h
Sarcoma-180 [15] = assay: Antitumor activity against mouse Sarcoma 180 cells implanted in mouse assessed as tumor growth inhibition at 7.5 mg/kg, ip administered once per day for 7 consecutive days starting from 24 hrs post tumor inoculation and measured on day 21 post tumor inoculation relative to control; assay type: functional; conditions: Sarcoma-180, ip, read-out: TGI
In short: (§3)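 Tumor cells were harvested from 7-day donor tumors, and 2×10^6 viable cells/mouse were injected s.c. in the armpit. Groups of 10 female mice received i.p. compound daily for 7 days, starting 24 h after inoculation. Controls were vehicle (negative) and CTX 30 mg/kg (positive). Body weight was recorded every 3 days. On day 21 tumors were excised and weighed, and inhibition was calculated as (C−T)/C×100 from mean tumor weights.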

[16] = test system: Lewis lung carcinoma cell line; assay: Antitumor activity against mouse LLC cells implanted in mouse assessed as tumor growth inhibition at 7.5 mg/kg, ip administered once per day for 7 consecutive days starting from 24 hrs post tumor inoculation and measured on day 21 post tumor inoculation relative to control; assay type: functional; conditions: read-out: TGI; in short: as §3
Sarcoma-180 [17] = assay: Antitumor activity against mouse Sarcoma 180 cells implanted in mouse assessed as tumor growth inhibition at 1.6 mg/kg, ip administered once per day for 7 consecutive days starting from 24 hrs post tumor inoculation and measured on day 21 post tumor inoculation relative to control; assay type: functional; conditions: Sarcoma-180, ip, read-out: TGI; in short: as §3
[18] = test system: Lewis lung carcinoma cell line; assay: Antitumor activity against mouse LLC cells implanted in mouse assessed as tumor growth inhibition at 1.6 mg/kg, ip administered once per day for 7 consecutive days starting from 24 hrs post tumor inoculation and measured on day 21 post tumor inoculation relative to control; assay type: functional; conditions: read-out: TGI; in short: as §3
Sarcoma-180 [19] = assay: Antitumor activity against mouse Sarcoma 180 cells implanted in mouse assessed as tumor growth inhibition at 8.3 mg/kg, ip administered once per day for 7 consecutive days starting from 24 hrs post tumor inoculation and measured on day 21 post tumor inoculation relative to control; assay type: functional; conditions: Sarcoma-180, ip, read-out: TGI; in short: as §3
[20] = test system: Lewis lung carcinoma cell line; assay: Antitumor activity against mouse LLC cells implanted in mouse assessed as tumor growth inhibition at 8.3 mg/kg, ip administered once per day for 7 consecutive days starting from 24 hrs post tumor inoculation and measured on day 21 post tumor inoculation relative to control; assay type: functional; conditions: read-out: TGI; in short: as §3
[21] = test system: Lewis lung carcinoma cell line; assay: Antimigratory activity against mouse LLC cells assessed as reduction in wound closure at 50 uM after 24 hrs by inverted microscopic method; assay type: functional, cell-based
In short: (§4)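 HT-29 or LLC cells (about 1×10^6/mL) were grown to 90% confluence and given a single straight pipette-tip scratch. After a PBS wash, fresh FBS-containing medium with various compound concentrations was added for 24 h. Migration distance was measured under an inverted microscope. Each assay was done three times, with CA4P as positive control.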

HT-29 [22] = assay: Antimigratory activity against human HT-29 cells assessed as reduction in wound closure at 0.5 to 50 uM after 24 hrs by inverted microscopic method; assay type: functional, cell-based; in short: as §4
Chorioallantoic membrane = assay: In vivo antiangiogenic activity in chicken embryo chorioallantoic membrane at 50 uM/disc after 48 hrs by microscopic method; assay type: functional, organism-based; conditions: Gallus gallus
HepG2 [23] = assay: Cytotoxicity against human HepG2 cells; assay type: functional, cell-based; in short: as §1
MCF7 [24] = assay: Cytotoxicity against human MCF7 cells; assay type: functional, cell-based; in short: as §1
HT-29 [25] = assay: Cytotoxicity against human HT-29 cells; assay type: functional, cell-based; in short: as §1

| SMILES | IC50 (HepG2 [1]) | IC50 (MCF7 [2]) | IC50 [3] | IC50 (A-375) | IC50 (HT-29 [4]) | IC50 (769-P) | IC50 (SK-OV-3) | IC50 (ECa-109 cell line) | IC50 [5] | LD50 at 14 days [6] | Activity (Mus musculus [7]) | Activity (Mus musculus [8]) | Activity (Mus musculus [9]) | Activity (Mus musculus [10]) | Activity (Mus musculus [11]) | Activity (Mus musculus [12]) | Activity (Mus musculus [13]) | Activity (Mus musculus [14]) | other results |
| --- | --- | --- | --- | --- | --- | --- | --- | --- | --- | --- | --- | --- | --- | --- | --- | --- | --- | --- | --- |
| Cc1nccc2c3ccc(OCCCCn4c5ccccc5c5ccnc(-c6cccs6)c54)cc3n(CCCc3ccccc3)c12.Cl | 8.1 µM | 12 µM | 11.4 µM | 14.6 µM | 18.1 µM | 11.9 µM | 11.2 µM | 4.9 µM | 4.2 µM | 37.5 mg/kg | Non-Toxic | Non-Toxic | Non-Toxic | Non-Toxic | Toxic | Non-Toxic | Non-Toxic | Non-Toxic | inhibition in vivo at 7.5 mg/kg (Sarcoma-180 [15]): 47.3%; inhibition in vivo at 7.5 mg/kg [16]: 31.6% |
| COc1ccc2c3ccnc(C)c3n(CCCCOc3ccc4c5ccnc(C)c5n(CCCc5ccccc5)c4c3)c2c1.Cl | 5.6 µM | 23.4 µM | 4.7 µM | 15.3 µM | 21.6 µM | 8.5 µM | 30 µM | 18.4 µM | 14.4 µM | 8 mg/kg | Toxic | Toxic | Toxic | Toxic | Toxic | Non-Toxic | Non-Toxic | Non-Toxic | inhibition in vivo at 1.6 mg/kg (Sarcoma-180 [17]): 49.9%; inhibition in vivo at 1.6 mg/kg [18]: 38.2% |
| COc1ccc(-c2nccc3c4ccccc4n(CCCCOc4ccc5c6ccnc(C)c6n(CCCc6ccccc6)c5c4)c23)cc1.Cl | 14.1 µM | 8.5 µM | 12.1 µM | 13.6 µM | 13.3 µM | 4.9 µM | 4.2 µM | 4.5 µM | 3.4 µM | 41.5 mg/kg | Non-Toxic | Non-Toxic | Non-Toxic | Non-Toxic | Toxic | Non-Toxic | Non-Toxic | Non-Toxic | inhibition in vivo at 8.3 mg/kg (Sarcoma-180 [19]): 54.6%; inhibition in vivo at 8.3 mg/kg [20]: 48.1%; Activity [21]: Active; Activity (HT-29 [22]): Active; Activity (Chorioallantoic membrane): Active |
| CCCCn1c2cnccc2c2ccc(OCCCCCCOc3ccc4c5ccnc(C)c5n(CCCC)c4c3)cc21 | – | – | – | – | – | – | – | – | – | – | – | – | – | – | – | – | – | – | IC50 (HepG2 [23]): 13 µM; IC50 (MCF7 [24]): > 100 µM; IC50 (HT-29 [25]): 6.1 µM |
